Measured values as given in publication PMC7357868 (ACS chemical biology, 2019).

Experiments:
[1] = biological target: T1, hpol η binding to primer-template DNA (Homo sapiens, UniProt Q9Y253); assay: Fluorescence anisotropy DNA binding assay; details: inhibitor concentration near the IC50 for pol activity; 2 nM FAM-labeled p/t-DNA
T1 sequence (Q9Y253 1-437): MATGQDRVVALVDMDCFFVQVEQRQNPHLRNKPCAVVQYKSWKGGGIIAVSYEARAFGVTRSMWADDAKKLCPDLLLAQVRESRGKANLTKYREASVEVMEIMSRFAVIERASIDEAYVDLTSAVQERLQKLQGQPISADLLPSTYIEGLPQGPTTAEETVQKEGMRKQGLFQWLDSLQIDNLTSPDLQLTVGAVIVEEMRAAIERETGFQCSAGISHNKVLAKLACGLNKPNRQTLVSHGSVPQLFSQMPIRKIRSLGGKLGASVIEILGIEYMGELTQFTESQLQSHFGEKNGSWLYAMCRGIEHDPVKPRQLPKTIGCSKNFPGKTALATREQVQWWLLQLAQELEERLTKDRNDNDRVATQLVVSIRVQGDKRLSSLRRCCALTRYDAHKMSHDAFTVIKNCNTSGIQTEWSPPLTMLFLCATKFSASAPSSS

hpol κ = biological target: T2, hpol κ (Homo sapiens, UniProt Q9UBT6); assay: HPG chemical footprinting with LC-MS; details: 10 μM hpol κ, IAG-10 20 and 100 μM, 500 μM HPG
T2 sequence (Q9UBT6 19-526): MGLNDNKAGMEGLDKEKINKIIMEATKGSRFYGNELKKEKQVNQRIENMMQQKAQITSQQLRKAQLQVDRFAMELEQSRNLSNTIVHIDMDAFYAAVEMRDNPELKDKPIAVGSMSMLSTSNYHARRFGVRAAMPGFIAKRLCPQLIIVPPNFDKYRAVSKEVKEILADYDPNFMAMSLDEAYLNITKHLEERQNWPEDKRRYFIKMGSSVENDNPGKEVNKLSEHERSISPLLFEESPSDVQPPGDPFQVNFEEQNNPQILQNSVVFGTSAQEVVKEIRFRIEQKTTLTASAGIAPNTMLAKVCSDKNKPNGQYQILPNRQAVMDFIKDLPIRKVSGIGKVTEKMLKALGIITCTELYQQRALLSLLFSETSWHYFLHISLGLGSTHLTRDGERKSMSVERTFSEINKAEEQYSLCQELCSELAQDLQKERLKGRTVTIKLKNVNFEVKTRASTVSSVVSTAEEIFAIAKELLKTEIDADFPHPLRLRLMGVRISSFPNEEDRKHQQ

[2] = tested on: hpol κ-deficient HAP-1 cells; assay: Alkaline comet assay; type: cell-based, human
In short: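 100 000 HAP-1 cells per well, test compound 0.5 μM alone or with alkylating agent (100 μM), 1 h; DMSO control. Cells embedded in low-melting agarose (200–300 per well), lysed 1 h, alkaline unwinding (200 mM NaOH, 1 mM EDTA) 20 min RT, electrophoresis 21 V, 30 min, 4 °C, SYBR Gold stain. Read-out is % DNA in tail per cell; ≥20 cells per replicate, three biological replicates, mean ±SD.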

With `Cl.[H]/N=C(\N)NN=Cc1cn(C(=O)c2cccc3ccccc23)c2ccc(Cl)cc12` [IAG-10, (E)-2-((1-(1-naphthoyl)-5-chloro-1H-indol-3-yl)-methylene)hydrazine-1-carboximidamide hydrochloride] the “increase in the Kd,DNA” value [1] was 20–30%, the “change in the fraction of HPG-modified peptides containing Arg48” value (hpol κ) was “large increase” and the “decrease in the fraction of HPG-modified peptides (Arg145, Arg149, Arg505)” value (hpol κ) was greater than 50%. The “DNA damage (% DNA in tail) over control” value ([2]; 0.5 μM IAG-10 alone, 1 h) was “did not increase DNA damage over control” and the “DNA damage (% DNA in tail)” value ([2]; 100 μM TMZ + 0.5 μM IAG-10, compared with TMZ alone) was “did not increase further”.
